Source: ChEMBL document CHEMBL1156979, “The impact of polyether chain length on the iron clearing efficiency and physiochemical properties of desferrithiocin analogues” (J Med Chem, 2010)
Values belong to the compound of their own block, whether it stands above or below them. Activity calls are given as the source filed them. The rule behind the calls is not given here.

How the values were obtained:
[1] = tested on: Sapajus apella; assay: Iron-clearing efficiency in iron-overloaded Cebus apella at 150 umol/kg, po measured daily once for 2 days by flame absorption spectroscopy relative to control; assay type: functional
[2] = tested on: Sapajus apella; assay: Iron-clearing efficiency in iron-overloaded Cebus apella assessed as feces iron excretion at 150 umol/kg, po measured daily once for 5 days by lame absorption spectroscopy relative to control; assay type: functional
[3] = tested on: Sapajus apella; assay: Iron-clearing efficiency in iron-overloaded Cebus apella assessed as urine iron excretion at 150 umol/kg, po measured daily once for 5 days by lame absorption spectroscopy relative to control; assay type: functional
[4] = tested on: Rattus norvegicus; assay: Iron-clearing efficiency in non-iron-overloaded and bile duct-cannulated Sprague-Dawley rat assessed as time required to maximum bile iron excretion at 300 umol/kg, po; assay type: functional
Procedure, shortened: (§1)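 Non-iron-overloaded male Sprague-Dawley rats (400–450 g), bile duct-cannulated, given a single oral dose of 300 μmol/kg, either by gavage as monosodium salt or in capsules. Bile was collected at 3 h intervals for up to 48 h and urine every 24 h. Iron was measured by flame absorption spectroscopy. ICE = 24-h iron excretion of treated rats minus controls, divided by theoretical output (2:1 ligand:iron); percent. Mean ± SEM; one-tailed t-test.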

[5] = tested on: Rattus norvegicus; assay: Iron-clearing efficiency in non-iron-overloaded and bile duct-cannulated Sprague-Dawley rat assessed as bile iron excretion at 300 umol/kg, po up to 12 hrs; assay type: functional, organism-based; procedure, shortened: as §1
[6] = tested on: Rattus norvegicus; assay: Iron-clearing efficiency in non-iron-overloaded and bile duct-cannulated Sprague-Dawley rat at 300 umol/kg, po after 24 hrs relative to control; assay type: functional; procedure, shortened: as §1
[7] = tested on: Rattus norvegicus; assay: Iron-clearing efficiency in non-iron-overloaded and bile duct-cannulated Sprague-Dawley rat assessed as bile iron excretion at 300 umol/kg, po after 24 hrs relative to control; assay type: functional; procedure, shortened: as §1
[8] = tested on: Rattus norvegicus; assay: Iron-clearing efficiency in non-iron-overloaded and bile duct-cannulated Sprague-Dawley rat assessed as urine iron excretion at 300 umol/kg, po after 24 hrs relative to control; assay type: functional
[9] = tested on: Sapajus apella; assay: Iron-clearing efficiency in iron-overloaded Cebus apella at 75 umol/kg, po measured daily once for 2 days by flame absorption spectroscopy relative to control; assay type: functional
Procedure, shortened: (§2)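 Iron-overloaded Cebus apella (3.5–4 kg; iv iron dextran to about 500 mg Fe/kg, ≥60 days before use) dosed orally at 75 μmol/kg, by gavage as monosodium salt (1 equiv NaOH in distilled water) or in capsules. Feces and urine collected every 24 h from 4 days pre-drug to 5 days post-drug; iron by flame absorption spectroscopy. ICE = 2-day post-drug iron minus 4-day baseline average, divided by theoretical output (2:1 ligand:iron); percent. Performance ratio = mean primate ICE/rodent ICE.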

[10] = tested on: Sapajus apella; assay: Iron-clearing efficiency in iron-overloaded Cebus apella assessed as feces iron excretion at 75 umol/kg, po measured daily once for 5 days by lame absorption spectroscopy relative to control; assay type: functional
[11] = tested on: Sapajus apella; assay: Iron-clearing efficiency in iron-overloaded Cebus apella assessed as urine iron excretion at 75 umol/kg, po measured daily once for 5 days by lame absorption spectroscopy relative to control; assay type: functional
[12] = Ratio of iron-clearing efficiency in iron-overloaded Cebus apella at 75 umol/kg, po to iron-clearing efficiency in non-iron-overloaded and bile duct-cannulated Sprague-Dawley rat at 300 umol/kg, po; assay type: functional, organism-based; procedure, shortened: as §2
[13] = tested on: Rattus norvegicus; assay: Iron-clearing efficiency in non-iron-overloaded and bile duct-cannulated Sprague-Dawley rat assessed as bile iron excretion at 300 umol/kg, po up to 24 hrs; assay type: functional, organism-based; procedure, shortened: as §1
[14] = tested on: Rattus norvegicus; assay: Iron-clearing efficiency in non-iron-overloaded and bile duct-cannulated Sprague-Dawley rat assessed as reduction of pancreatic iron content at 192 umol/kg, po qd for 10 days relative to control; assay type: functional, organism-based
Procedure, shortened: (§3)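 Male Sprague-Dawley rats (300–350 g) were fasted overnight and dosed orally once daily for 10 d. Dosing was 384 μmol/kg/d in gelatin capsules (n = 5) or by gavage as monosodium salt (n = 10), or 192 (n = 6) or 384 μmol/kg/d (n = 5) in capsules. Rats were fed ~3 h post-dose. Age-matched untreated controls (n = 12). Kidney, liver, heart and pancreas were taken on day 11, wet-ashed (120 °C, then H2O2), and iron was measured by flame absorption spectroscopy.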

[15] = tested on: Rattus norvegicus; assay: Iron-clearing efficiency in non-iron-overloaded and bile duct-cannulated Sprague-Dawley rat assessed as reduction of cardiac iron content at 192 umol/kg, po qd for 10 days relative to control; assay type: functional, organism-based; details: Heart; procedure, shortened: as §3
[16] = tested on: Rattus norvegicus; assay: Iron-clearing efficiency in non-iron-overloaded and bile duct-cannulated Sprague-Dawley rat assessed as reduction of liver iron content at 192 umol/kg, po qd for 10 days relative to control; assay type: functional; design: scale not given: the % may be the effect or the level left; procedure, shortened: as §3
[17] = tested on: Rattus norvegicus; assay: Iron-clearing efficiency in non-iron-overloaded and bile duct-cannulated Sprague-Dawley rat assessed as reduction of renal iron content at 192 umol/kg, po qd for 10 days relative to control; assay type: functional; design: scale not given: the % may be the effect or the level left; procedure, shortened: as §3
[18] = tested on: Rattus norvegicus; assay: Iron-clearing efficiency in non-iron-overloaded and bile duct-cannulated Sprague-Dawley rat at 300 umol/kg, po after 48 hrs relative to control; assay type: functional; procedure, shortened: as §1
[19] = tested on: Rattus norvegicus; assay: Iron-clearing efficiency in non-iron-overloaded and bile duct-cannulated Sprague-Dawley rat assessed as urine iron excretion at 300 umol/kg, po after 48 hrs relative to control; assay type: functional
[20] = Octanol-water partition coefficient, log P in Tris buffer at pH 7.4 by shake flask method; assay type: physicochemical
Procedure, shortened: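 Octanol/water partition was measured at pH 7.4 (Tris buffer) by the shake-flask direct method. The fraction of drug in octanol is expressed as log P_app.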

[21] = Ratio of iron-clearing efficiency in iron-overloaded Cebus apella at 75 umol/kg, po to iron-clearing efficiency in non-iron-overloaded and bile duct-cannulated Sprague-Dawley rat at 300 umol/kg, po after 48 hrs; assay type: functional, organism-based; procedure, shortened: as §2
[22] = tested on: Rattus norvegicus; assay: Iron-clearing efficiency in non-iron-overloaded and bile duct-cannulated Sprague-Dawley rat assessed as time required to maximum bile iron excretion at 300 umol/kg, po after 12 to 15 hrs; assay type: functional, organism-based; procedure, shortened: as §1
[23] = tested on: Rattus norvegicus; assay: Iron-clearing efficiency in non-iron-overloaded and bile duct-cannulated Sprague-Dawley rat assessed as bile iron excretion at 300 umol/kg, po up to 48 hrs; assay type: functional, organism-based; procedure, shortened: as §1
[24] = tested on: Rattus norvegicus; assay: Renal toxicity in Sprague-Dawley rat at 384 umol/kg, po qd for 10 days; assay type: organism-based; details: in vivo, 240 h
Procedure, shortened: (§4)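 Male Sprague-Dawley rats (300–350 g), fasted overnight, were dosed orally once daily for 10 d. Dosing was 384 μmol/kg/d (capsules or by gavage as monosodium salt) or 192 μmol/kg/d (capsules). Age-matched untreated controls. Rats were euthanized 24 h after the last dose (day 11), and extensive tissues were examined histopathologically.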

[25] = tested on: Rattus norvegicus; assay: Toxicity in Sprague-Dawley rat assessed as mild to moderate vacuolar degeneration of proximal tubular epithelial cells at 384 umol/kg, po qd for 10 days; assay type: organism-based, Epithelial cell; details: in vivo, 240 h; procedure, shortened: as §4
[26] = tested on: Rattus norvegicus; assay: Toxicity in Sprague-Dawley rat assessed as histopathological examination at 192 umol/kg, po qd for 10 days; assay type: organism-based; details: in vivo, 240 h; procedure, shortened: as §4
[27] = tested on: Rattus norvegicus; assay: Iron-clearing efficiency in non-iron-overloaded and bile duct-cannulated Sprague-Dawley rat assessed as reduction of renal iron content at 384 umol/kg, po qd for 10 days relative to control; assay type: functional; design: scale not given: the % may be the effect or the level left; procedure, shortened: as §3
[28] = tested on: Rattus norvegicus; assay: Iron-clearing efficiency in non-iron-overloaded and bile duct-cannulated Sprague-Dawley rat assessed as reduction of liver iron content at 384 umol/kg, po qd for 10 days relative to control; assay type: functional; design: scale not given: the % may be the effect or the level left; procedure, shortened: as §3
[29] = tested on: Rattus norvegicus; assay: Iron-clearing efficiency in non-iron-overloaded and bile duct-cannulated Sprague-Dawley rat assessed as reduction of pancreatic iron content at 384 umol/kg, po qd for 10 days relative to control; assay type: functional, organism-based; procedure, shortened: as §3
[30] = tested on: Rattus norvegicus; assay: Iron-clearing efficiency in non-iron-overloaded and bile duct-cannulated Sprague-Dawley rat assessed as reduction of cardiac iron content at 384 umol/kg, po qd for 10 days relative to control; assay type: functional, organism-based; details: Heart; procedure, shortened: as §3
[31] = tested on: Rattus norvegicus; assay: Iron-clearing efficiency in non-iron-overloaded and bile duct-cannulated Sprague-Dawley rat at 150 umol/kg, po after 24 hrs relative to control; assay type: functional
[32] = tested on: Rattus norvegicus; assay: Iron-clearing efficiency in non-iron-overloaded and bile duct-cannulated Sprague-Dawley rat assessed as bile iron excretion at 150 umol/kg, po after 24 hrs relative to control; assay type: functional
[33] = tested on: Rattus norvegicus; assay: Iron-clearing efficiency in non-iron-overloaded and bile duct-cannulated Sprague-Dawley rat assessed as urine iron excretion at 150 umol/kg, po after 24 hrs relative to control; assay type: functional
[34] = Ratio of iron-clearing efficiency in iron-overloaded Cebus apella to iron-clearing efficiency in non-iron-overloaded Sprague-Dawley rat at 150 umol/kg, po; assay type: functional

Structure (SMILES): COCCOCCOCCOc1ccc(C2=N[C@@](C)(C(=O)O)CS2)c(O)c1
- Activity [1]: 25.4%
- Activity [2]: 96%
- Activity [3]: 4%
- Time [4]: 3 h
- Activity [5]: Active

Structure (SMILES): COCCOCCOCCOCCOc1ccc(C2=N[C@@](C)(C(=O)[O-])CS2)c(O)c1.[Na+]
- Activity [6]: 12%
- Activity [7]: 99%
- Activity [8]: 1%
- Activity [9]: 9.8%
- Activity [10]: 52%
- Activity [11]: 48%
- Ratio [12]: 0.8
- Time [4]: 6 h
- Activity [13]: Active

- logD [20]: 3
Structure (SMILES): CCOC(=O)[C@@]1(C)CSC(c2ccc(OCCOCCOC)cc2O)=N1
- Activity [14]: inactive
- Activity [15]: inactive
- Activity [16]: 27%
- Activity [17]: 12.6%
- Activity [18]: 25.9%
- Activity [19]: 1%
- Activity [9]: 8.8%
- Activity [10]: 98%
- Activity [11]: 2%
- Ratio [21]: 0.3
- Activity [22]: inactive
- Activity [23]: Active
- Activity [24]: Toxic
- Activity [25]: Toxic
- Activity [26]: Non-toxic
- Activity [27]: 32.1%
- Activity [28]: 59.1%
- Activity [29]: inactive
- Activity [30]: inactive

Structure (SMILES): COCCOCCOc1ccc(C2=N[C@@](C)(C(=O)[O-])CS2)c(O)c1.[Na+]
- Activity [9]: 26.3%
- Activity [10]: 83%
- Activity [11]: 7%

Structure (SMILES): C[C@]1(C(=O)O)CSC(c2ncccc2O)=N1 [DESFERRITHIOCIN]
- Activity [31]: 5.5%
- Activity [32]: 93%
- Activity [33]: 7%
- Activity [1]: 16.1%
- Activity [2]: 78%
- Activity [3]: 22%
- logD [20]: -1.77
- Ratio [34]: 2.9
